Screening data (PubChem)
NR2E3 ag-1 – inhibitors of NR2E3-RetCOR corepressor binding, primary screen, NR2E3 agonist project, biochemical, TR-FRET, GST-NR2E3, biotin-RetCOR; 1536-well; inhibition of corepressor binding, % at 4.78 µM; 320,000 compounds, 0.12% hits;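 active = percent inhibition above the cutoff of mean plus 3 SD of all tested compounds, set per screening campaign, cut at about 20% in these data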;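 note: 0% = DMSO wells and 100% = biotin wells as full block of FRET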
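Material: NR2E3–RetCOR corepressor complex | Quantity: 1.35 nM GST-tagged NR2E3 final | Schedule: 5 h at 4 °C | Replication: Singlicate compound wells | Reagent: RetCOR corepressor, biotinylated, 7 nM | Controls: Biotin wells as high control, 0.6% DMSO wells as low control | Signal: TR-FRET, Eu(K)-anti-GST donor, streptavidin-D2 acceptor, ex 340, em 617/671 nm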
NR1D1 modulator – modulators of Rev-erb alpha DNA binding, primary screen, biochemical, FITC-DNA, fluorescence polarization, uHTS; Nuclear receptor subfamily 1 group D member 1 (Homo sapiens), P20393; Rev-erbα–FITC-DNA binding, 90 min; activity, % at 10 µM; 370,000 compounds, 0.79% hits;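 active = activity above about 14%, limit read from the data; passing the limit was not always enough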;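 note: 0% = DMSO wells with 35 nM protein and 100% = DMSO wells with 750 nM protein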
Target sequence (P20393 whole entry, looked up): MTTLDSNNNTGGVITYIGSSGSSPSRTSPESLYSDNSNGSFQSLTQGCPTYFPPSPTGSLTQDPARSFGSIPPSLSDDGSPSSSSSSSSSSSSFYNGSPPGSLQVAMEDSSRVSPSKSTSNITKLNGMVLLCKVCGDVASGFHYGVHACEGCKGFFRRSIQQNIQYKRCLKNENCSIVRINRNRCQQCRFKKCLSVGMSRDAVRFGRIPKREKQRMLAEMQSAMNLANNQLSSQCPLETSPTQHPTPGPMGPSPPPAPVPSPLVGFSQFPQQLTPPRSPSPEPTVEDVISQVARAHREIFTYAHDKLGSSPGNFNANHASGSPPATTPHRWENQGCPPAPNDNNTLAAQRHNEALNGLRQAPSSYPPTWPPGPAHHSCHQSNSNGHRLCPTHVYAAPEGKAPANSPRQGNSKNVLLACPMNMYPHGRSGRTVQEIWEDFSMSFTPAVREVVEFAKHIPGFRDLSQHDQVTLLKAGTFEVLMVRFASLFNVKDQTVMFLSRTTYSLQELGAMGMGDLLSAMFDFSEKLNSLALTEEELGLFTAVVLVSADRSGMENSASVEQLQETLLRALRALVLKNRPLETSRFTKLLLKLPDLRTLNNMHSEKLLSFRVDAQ
NR2E3 ag-2 – NR2E3 agonists in two-hybrid cells, primary screen, cell-based, luminescence, CHO-S, Gal4-NCOR/VP16-NR2E3. Photoreceptor-specific nuclear receptor (Homo sapiens), Q9Y5X4. luciferase. inhibition of corepressor binding, % at 3.98 µM. 360,000 compounds, 0.35% hits. AID 602229, 2012;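 active = inhibition above the mean of all tested compounds plus 3 SD, cut at about 70% in these data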;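 note: 0% = DMSO with NR2E3 transfected cells and 100% = cells lacking NR2E3 construct; higher means lower luciferase signal from less NR2E3 corepressor binding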
PG9 binder – binders of HIV-1 gp120 antibody PG9, primary screen, biochemical, TR-FRET. HIV-1 gp120 / PG9 antibody interaction. TR-FRET gp120-PG9 antibody binding. inhibition, % at 6.7 µM. 360,000 compounds, 0.43% hits; in the data active = inhibition above about 8.5%
NR2E3 ag conf – NR2E3 agonist confirmation in cells, cell-based, luminescence, CHO-S two-hybrid; shares compounds with NR2E3 ag-2; CHO-S mammalian two-hybrid NR2E3-NCOR, luciferase luminescence; inhibition, % at 3.98 µM; 2,300 compounds, 51% hits; AID 624378, 2012;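 active = average inhibition above a cutoff equal to the mean inhibition of all tested compounds plus one SD, cut at about 70% in these data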;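 note: 0% = DMSO in NR2E3 cells and 100% = DMSO in cells lacking NR2E3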
VP16 counter – GAL4-VP16 reporter modulators, confirmation, counter-screen for NR2E3 agonist project, cell-based, luminescence, CHO-S, high throughput; 2,300 compounds, 29% hits; inhibition, % at 3.98 µM; shares compounds with NR2E3 ag-2; CHO-S GAL4-VP16 luciferase reporter;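 active = mean inhibition above a cutoff equal to the average over all tested compounds plus one standard deviation, cut at about 70% in these data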;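 note: luciferase from a UAS reporter driven by GAL4-VP16 transactivation; 0% = DMSO with VP16-transfected cells and 100% = DMSO with cells lacking VP16; higher means less reporter light so more repression of VP16 activity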
Starred values were filed as active, the others as inactive; . = not tested or not shown. Compounds with a hit are over-represented: about 1.5% of the library has one in this group of screens.

SMILES | NR2E3 ag-1 | NR1D1 modulator | NR2E3 ag-2 | PG9 binder | NR2E3 ag conf | VP16 counter
COc1ccc(CNS(=O)(=O)c2ccc(-c3cc(C)no3)cc2)cc1 | 5 | 0 | 51 | -4 | 31 | 34
CC(=O)N1CCc2cc(S(=O)(=O)NCCC(=O)N(C)Cc3ccccc3F)ccc21 | . | 2 | . | . | . | .
CNC(=O)OCc1nc(SSC(C)(C)C)n(C)c1COC(=O)NC | . | 4 | 55 | 1 | 28 | 12
Cc1nc2ccccc2c2oc(C(=O)NCc3ccc4c(c3)OCO4)cc12 | -2 | -1 | 70 | -2 | 54 | 56
CCN(CC)S(=O)(=O)c1ccc(C(=O)Nc2ccc(C(F)(F)F)n(C)c2=O)cc1 | 6 | 4 | -2 | 0 | . | .
Cc1ccc(NS(=O)(=O)c2ccc(C(=O)N3CCN(c4ncccn4)CC3)cc2)cc1 | -1 | 1 | 83* | 0 | 74* | 57
CCn1nc(C)c(CNC(=O)c2cc(COc3ccc(F)cc3Cl)on2)c1C | 1 | 3 | 51 | 0 | 86* | 71*
CC(=O)N1CC(C)Sc2ccc(S(=O)(=O)NCc3ccc(Cl)cc3)cc21 (stereo not given) | 5 | -2 | 48 | 0 | 42 | 42
CC(=O)c1cc(-c2cc(C(F)(F)F)cc(C(F)(F)F)c2)c(=O)n2c1CCC2 | . | 2 | . | . | . | .
CC[C@@]1(O)C(=O)OCc2c1cc1n(c2=O)Cc2c-1nc1cc(F)c(C)c3c1c2[C@@H](N)CC3 | . | -3 | . | . | . | .
CCC1CCCCN1C(=O)c1cc(COc2ccc3ncccc3c2)on1 (stereo not given) | -4 | 6 | 83* | -2 | 96* | 87*
COc1cc2c(cc1OC)[C@@]1(c3ccccc3)CCCC[C@H]1[C@@H]2NC(=O)C(F)(F)F | . | -4 | . | 0 | . | .
Cc1cccc(C)c1-n1nnnc1C1(C)CN(S(C)(=O)=O)CC(=O)N1Cc1ccc(F)cc1 (stereo not given) | . | 8 | . | . | . | .
COc1ccc(-n2nc(C(=O)NCC(=O)Nc3cc(OC)c(OC)c(OC)c3)c3ccccc3c2=O)cc1Cl | -2 | 0 | -8 | 0 | . | .
CC(=O)Nc1cccc(NC(=O)CSc2nc(C)c(C)c(C)c2C#N)c1 | -1 | -6 | 4 | 1 | . | .
O=C(CCCc1nc(-c2ccccc2Cl)no1)NC1CCCC1 | -1 | -9 | 62 | 1 | 60 | 56
COc1ccc(CNC(=O)c2cc3cc(OC)ccc3oc2=O)cc1 | 1 | 1 | -11 | -1 | . | .
COC(=O)c1sc(NC(=O)CSc2nc3cccnc3n2C2CCCCC2)nc1C | 0 | 0 | -13 | -1 | . | .
COc1ccccc1Oc1ncnc2sccc12 | -2 | 4 | 2 | 2 | . | .
CCCCCCCCSC1=CC(=O)C(OC)=C(OC)C1=O | . | 8 | 59 | 3 | 93* | 68
NS(=O)(=O)c1cccc(NC(=O)c2cccc(N3C(=O)c4ccccc4C3=O)c2)c1 | . | 1 | -5 | 0 | . | .
[O-][n+]1ccccc1SSc1cccc[n+]1[O-] | . | 0 | . | . | . | .
COc1ccc(-n2c(COc3ccccc3)nnc2SCC(=O)Nc2ccc3c(c2)OCCO3)cc1 | . | 2 | . | . | . | .
CSc1ccc(C(=O)C2CCCN(C(=O)CCc3c(C)nn(C)c3C)C2)cc1 (stereo not given) | 3 | -2 | 56 | 0 | 45 | 43
COc1ccc(CNC(=O)c2cccc3c(-c4cccnc4)coc23)cc1OC | . | 1 | 97* | -1 | 96* | 89*
CC(=O)N1CCN(S(=O)(=O)c2cccc(C(=O)OCc3ccc(C(C)(C)C)cc3)c2)CC1 | . | -1 | 73* | 0 | 78* | 76*
O=c1c2[nH]c3ccccc3c2ncn1CCC1=CCCCC1 | -2 | -6 | -38 | -1 | . | .
CSc1nc2ccc(S(=O)(=O)NC3CCCCC3)cc2s1 | 5 | 2 | 50 | 1 | 21 | 30
CC(C)c1nc2sc3c(NCc4ccco4)ncnc3c2c2c1COC(C)(C)C2 | -3 | 1 | 22 | 1 | . | .
